Published values pooled from the literature.
Lines come from different studies, so protocols differ.
Target: Myosin light chain kinase 2, skeletal/cardiac muscle (MYLK2, Homo sapiens, UniProt Q9H1R3)

CNC(=O)c1cc(Oc2ccc(NC(=O)Nc3ccc(Cl)c(C(F)(F)F)c3)cc2)ccn1  inhibition (enzyme activity, inhibitor; 0.3 µM): 4%
CNC(=O)c1ccc(Nc2ncc(C(F)(F)F)c(NCc3nccnc3N(C)S(C)(=O)=O)n2)cc1  remaining binding (cell-free assay, competition with immobilised ligand; 0.1 µM): 63%
COc1cc(Cl)c(C(=O)N[C@@H](CN[C@H]2CC[C@@H](N)CC2)Cc2ccc(C#N)cc2)cc1-c1ccc(CN[C@H](C)c2ccc(C)cc2)o1  remaining activity (enzyme activity, inhibitor; 1 µM): 99%
CCN(CC)CCNC(=O)c1c(C)[nH]c(/C=C2\C(=O)Nc3ccc(F)cc32)c1C  inhibition (enzyme activity, inhibitor; 10 µM): 92%
O=C(NCc1ncc(C(F)(F)F)cc1Cl)c1ccc2c(c1)C1(CCS(=O)(=O)CC1)[C@H](C1CC1)N2S(=O)(=O)c1ccc(F)cc1  remaining binding (cell-free assay, competition with immobilised ligand; 1 µM): 100%
O=C1c2ccccc2-c2n[nH]c3cccc1c23  activity vs control (enzyme activity, inhibitor; 0.5 µM): 22.2%
COc1cccc(CNC(=O)c2nc3scc(COCc4ccc(C(=O)O)cc4)c3c(=O)[nH]2)c1  remaining binding (cell-free assay, competition with immobilised ligand; 1 µM): 100%
N#CCCc1ccc2c(c1)-c1[nH]c3ccc([N+](=O)[O-])cc3c1CC(=O)N2  remaining signal (cell-free assay; 0.5 µM): 93.9%
C[C@H](c1ccnc(Nc2nc3ccc(-c4cc(N(C)C)ncn4)cc3[nH]2)c1)N1CCN(C(=O)CC(F)(F)F)CC1  remaining binding (cell-free assay, competition with immobilised ligand; 0.1 µM): 92%
Cc1ccc(C(=O)Nc2ccc(CN3CCN(C)CC3)c(C(F)(F)F)c2)cc1C#Cc1cnc2cccnn12  remaining activity (enzyme activity, inhibitor; 23.5 nM): 100%
CN([C@@H]1CCc2c(CC(=O)O)c3cc(S(C)(=O)=O)ccc3n2C1)S(=O)(=O)c1ccc(F)cc1  remaining binding (cell-free assay, competition with immobilised ligand; 1 µM): 100%
COc1cc2c(N3CCN(C(=O)Nc4ccc(OC(C)C)cc4)CC3)ncnc2cc1OCCCN1CCCCC1  remaining signal (cell-free assay; 0.5 µM): 101%
Nc1ncnc2occ(-c3ccc(NC(=O)Nc4cc(C(F)(F)F)ccc4F)cc3)c12  remaining activity (enzyme activity, inhibitor; 20 µM): 1.4%
COc1cc2ncnc(Nc3ccc(Oc4ccccc4)cc3C)c2cc1OC  inhibition (enzyme activity, inhibitor; 1 µM): -4%
O=C(Nc1cnn(-c2csc(C(=O)NC3COC3)c2)c1)Nc1c(F)cccc1Cl  remaining activity (enzyme activity, inhibitor; 5 µM): 83.5%
Cc1cc(NC(=O)c2cccc3cc(-c4cccc5[nH]nc(N)c45)ccc23)ccc1F  activity vs control (enzyme activity, inhibitor; 0.1 µM): 97%
CC(C)(C)c1nc2c(s1)c1nc(N)ncc1c1ccc(NS(=O)(=O)c3c(F)cccc3F)c(F)c12  remaining activity (enzyme activity, inhibitor, radiometric; 1 µM): 113%
Cc1sc(C(=O)NC2COC2)cc1-n1cc(NC(=O)Nc2c(F)cccc2Cl)cn1  remaining activity (enzyme activity, inhibitor; 10 µM): 78.7%
O=C1NC(=O)c2cc(Nc3ccc(F)cc3)c(Nc3ccc(F)cc3)cc21  remaining signal (cell-free assay; 0.5 µM): 98.7%
